# Source: ChEMBL document CHEMBL1145793, “Discovery and structure-activity relationships of novel piperidine inhibitors of farnesyltransferase” (J Med Chem, 2003)
# Target: Protein farnesyltransferase (Bos taurus, UniProt P29702+P49355)
# Assay: Inhibition of bovine brain farnesyltransferase (FTase) farnesylation of viral K-Ras
# Method in brief: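 Partially purified bovine brain farnesyltransferase, used as a crude dialysate. Substrates were viral K-Ras protein and [3H]farnesyl pyrophosphate. It was calculated by comparing untreated enzyme activity with activity at known inhibitor concentrations.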
row,Compound,IC50 [µM]
1,O=C1CC(c2ccc(Br)cc2)[C@H]([N+](=O)[O-])[C@@H](c2ccc(O)cc2)N1Cc1cccnc1 (stereo not given in full),> 3.7
2,O=C1CC(c2cccc(Br)c2)[C@H]([N+](=O)[O-])[C@@H](c2ccc(O)cc2)N1Cc1ccncc1 (stereo not given in full),> 3.7
3,Cc1cccc(C2CC(=O)N(Cc3cccnc3)[C@H](c3ccc(O)cc3)[C@H]2[N+](=O)[O-])c1 (stereo not given in full),0.41
4,Nc1cc([C@@H]2[C@@H]([N+](=O)[O-])C(c3ccccc3Br)CC(=O)N2Cc2cccnc2)ccc1O (stereo not given in full),0.097
5,COc1ccc([C@@H]2[C@@H]([N+](=O)[O-])C(c3ccccc3Br)CC(=O)N2Cc2cccnc2)cc1 (stereo not given in full),> 1.2
6,N[C@H]1C(c2cccc(Br)c2)CC(=O)N(Cc2cccnc2)[C@@H]1c1ccc(O)cc1 (stereo not given in full),> 3.7
7,O=C1CC(c2cccc(Cl)c2)[C@H]([N+](=O)[O-])[C@@H](c2ccc(O)cc2)N1Cc1cccnc1 (stereo not given in full),0.32
8,O=C1CC(c2ccccc2Br)[C@H]([N+](=O)[O-])[C@@H](c2ccc(O)c(CO)c2)N1Cc1cccnc1 (stereo not given in full),> 1.2
9,O=C1CC(c2cccc(Br)c2)[C@H](NO)[C@@H](c2ccc(O)cc2)N1Cc1cccnc1 (stereo not given in full),> 3.7
10,O=[N+]([O-])[C@H]1C(c2ccccc2Br)C=CN(Cc2cccnc2)[C@@H]1c1ccc(O)c(O)c1 (stereo not given in full),0.013
11,O=C1CC(c2cccc(Br)c2)[C@H]([N+](=O)[O-])[C@@H](c2ccc(O)cc2)N1Cc1ccc[n+]([O-])c1 (stereo not given in full),> 3.7
12,O=C1CC(c2ccccc2Br)[C@H]([N+](=O)[O-])[C@@H](c2ccc(O)c(O)c2)N1Cc1cccnc1 (mixture of isomers),0.046
13,O=[N+]([O-])[C@H]1C(c2ccccc2Br)CCN(Cc2cccnc2)[C@@H]1c1ccc(O)cc1 (mixture of isomers),0.0082
14,O=C1CC(c2ccccc2Br)[C@H]([N+](=O)[O-])[C@@H](c2ccc(O)cc2)N1Cc1cccnc1 (mixture of isomers),0.14
15,O=[N+]([O-])[C@H]1C(c2ccccc2Br)CCN(Cc2cccnc2)[C@@H]1c1ccc(O)c(O)c1 (mixture of isomers),0.0037
16,"O=C1CC(c2ccccc2Br)[C@H]([N+](=O)[O-])[C@@H](c2ccc(O)c(O)c2)N1Cc1cccnc1 (single isomer, unassigned; (+))",0.03
17,"O=[N+]([O-])[C@H]1C(c2ccccc2Br)CCN(Cc2cccnc2)[C@@H]1c1ccc(O)cc1 (single isomer, unassigned; (+))",0.0058
18,"O=C1CC(c2ccccc2Br)[C@H]([N+](=O)[O-])[C@@H](c2ccc(O)cc2)N1Cc1cccnc1 (single isomer, unassigned; (+))",0.075
19,"O=[N+]([O-])[C@H]1C(c2ccccc2Br)CCN(Cc2cccnc2)[C@@H]1c1ccc(O)c(O)c1 (single isomer, unassigned; (+))",0.0019
20,"O=C1CC(c2ccccc2Br)[C@H]([N+](=O)[O-])[C@@H](c2ccc(O)c(O)c2)N1Cc1cccnc1 (single isomer, unassigned; (-))",1.2
21,"O=[N+]([O-])[C@H]1C(c2ccccc2Br)CCN(Cc2cccnc2)[C@@H]1c1ccc(O)cc1 (single isomer, unassigned; (-))",> 0.31
22,"O=C1CC(c2ccccc2Br)[C@H]([N+](=O)[O-])[C@@H](c2ccc(O)cc2)N1Cc1cccnc1 (single isomer, unassigned; (-))",0.95
23,O=C1CC(c2cccc(Br)c2)[C@H]([N+](=O)[O-])[C@@H](c2ccc(O)cc2)N1Cc1cccnc1 (stereo in doubt),0.42
24,O=C1CC(c2cccc(Br)c2)[C@H]([N+](=O)[O-])[C@@H](c2ccc(O)cc2)N1Cc1cccnc1 (stereo in doubt; 1),0.35
25,O=[N+]([O-])[C@H]1C(c2ccccc2Br)CCN(Cc2cccnc2)[C@@H]1c1ccc(O)c(O)c1 (stereo in doubt; 8-(-)),> 0.31
